Among the data in ChEMBL document CHEMBL1145002, “Isoform-selective substrates of nitric oxide synthase” (J Med Chem, 2003) are NO formation values, retold here.

Assay [1] addresses T1, Nitric oxide synthase 3 (Homo sapiens) (UniProt P29474).
T1 sequence (whole entry): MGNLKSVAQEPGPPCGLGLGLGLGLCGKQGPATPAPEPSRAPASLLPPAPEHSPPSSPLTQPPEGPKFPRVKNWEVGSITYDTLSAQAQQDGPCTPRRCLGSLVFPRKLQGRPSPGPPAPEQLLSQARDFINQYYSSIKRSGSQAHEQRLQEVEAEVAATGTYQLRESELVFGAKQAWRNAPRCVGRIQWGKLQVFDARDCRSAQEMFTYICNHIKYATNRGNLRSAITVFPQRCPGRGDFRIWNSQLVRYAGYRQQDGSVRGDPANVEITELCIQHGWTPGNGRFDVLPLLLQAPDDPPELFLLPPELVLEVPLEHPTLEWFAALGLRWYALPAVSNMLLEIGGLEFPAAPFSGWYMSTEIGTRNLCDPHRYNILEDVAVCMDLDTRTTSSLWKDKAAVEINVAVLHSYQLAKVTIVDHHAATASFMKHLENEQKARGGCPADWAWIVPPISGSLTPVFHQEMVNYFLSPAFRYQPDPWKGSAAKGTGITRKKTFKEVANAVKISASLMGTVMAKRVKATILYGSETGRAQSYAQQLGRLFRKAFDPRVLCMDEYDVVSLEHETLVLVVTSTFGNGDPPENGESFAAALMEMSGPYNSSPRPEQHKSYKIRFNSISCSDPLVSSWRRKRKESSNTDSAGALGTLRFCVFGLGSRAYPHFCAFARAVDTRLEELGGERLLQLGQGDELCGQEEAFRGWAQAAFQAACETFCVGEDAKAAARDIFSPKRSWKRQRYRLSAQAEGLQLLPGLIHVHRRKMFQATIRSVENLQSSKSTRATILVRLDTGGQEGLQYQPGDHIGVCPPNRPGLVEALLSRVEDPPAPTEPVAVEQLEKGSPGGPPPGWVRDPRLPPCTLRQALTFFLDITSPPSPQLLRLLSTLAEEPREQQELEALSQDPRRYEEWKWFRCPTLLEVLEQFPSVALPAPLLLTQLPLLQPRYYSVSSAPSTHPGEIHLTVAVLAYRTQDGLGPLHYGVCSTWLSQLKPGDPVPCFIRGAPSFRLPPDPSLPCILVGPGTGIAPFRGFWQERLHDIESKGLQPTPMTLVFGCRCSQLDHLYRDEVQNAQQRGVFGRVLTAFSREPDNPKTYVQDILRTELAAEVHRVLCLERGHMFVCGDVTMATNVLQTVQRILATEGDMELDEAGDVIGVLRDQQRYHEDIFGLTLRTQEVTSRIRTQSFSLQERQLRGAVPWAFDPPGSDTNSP
Kind of assay: Evaluation as substrate of endothelial nitric oxide synthase by hemoglobin assay using NOHA as control. The method in brief:
(§1)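 Oxyhemoglobin-to-methemoglobin conversion was read at 401 nm (ε 38 mM⁻¹ cm⁻¹) at 37 °C to give initial NO rates. Conditions were 0.5–1 unit enzyme in 50 mM HEPES pH 7.4 with 15 μM oxyhemoglobin, SOD, catalase, 200 μM NADPH, 4 μM FAD/FMN, 5 μM BH₄, 2–5 mM DTT and 0.5 mM substrate, plus 1 mM CaCl₂ and 10 μg/mL CaM. Rates are reported relative to NOHA (100%), mean ± SD of ≥3 experiments.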

The target in assay [2] is T2, Nitric oxide synthase, inducible (Mus musculus) (UniProt P29477).
T2 sequence (whole entry): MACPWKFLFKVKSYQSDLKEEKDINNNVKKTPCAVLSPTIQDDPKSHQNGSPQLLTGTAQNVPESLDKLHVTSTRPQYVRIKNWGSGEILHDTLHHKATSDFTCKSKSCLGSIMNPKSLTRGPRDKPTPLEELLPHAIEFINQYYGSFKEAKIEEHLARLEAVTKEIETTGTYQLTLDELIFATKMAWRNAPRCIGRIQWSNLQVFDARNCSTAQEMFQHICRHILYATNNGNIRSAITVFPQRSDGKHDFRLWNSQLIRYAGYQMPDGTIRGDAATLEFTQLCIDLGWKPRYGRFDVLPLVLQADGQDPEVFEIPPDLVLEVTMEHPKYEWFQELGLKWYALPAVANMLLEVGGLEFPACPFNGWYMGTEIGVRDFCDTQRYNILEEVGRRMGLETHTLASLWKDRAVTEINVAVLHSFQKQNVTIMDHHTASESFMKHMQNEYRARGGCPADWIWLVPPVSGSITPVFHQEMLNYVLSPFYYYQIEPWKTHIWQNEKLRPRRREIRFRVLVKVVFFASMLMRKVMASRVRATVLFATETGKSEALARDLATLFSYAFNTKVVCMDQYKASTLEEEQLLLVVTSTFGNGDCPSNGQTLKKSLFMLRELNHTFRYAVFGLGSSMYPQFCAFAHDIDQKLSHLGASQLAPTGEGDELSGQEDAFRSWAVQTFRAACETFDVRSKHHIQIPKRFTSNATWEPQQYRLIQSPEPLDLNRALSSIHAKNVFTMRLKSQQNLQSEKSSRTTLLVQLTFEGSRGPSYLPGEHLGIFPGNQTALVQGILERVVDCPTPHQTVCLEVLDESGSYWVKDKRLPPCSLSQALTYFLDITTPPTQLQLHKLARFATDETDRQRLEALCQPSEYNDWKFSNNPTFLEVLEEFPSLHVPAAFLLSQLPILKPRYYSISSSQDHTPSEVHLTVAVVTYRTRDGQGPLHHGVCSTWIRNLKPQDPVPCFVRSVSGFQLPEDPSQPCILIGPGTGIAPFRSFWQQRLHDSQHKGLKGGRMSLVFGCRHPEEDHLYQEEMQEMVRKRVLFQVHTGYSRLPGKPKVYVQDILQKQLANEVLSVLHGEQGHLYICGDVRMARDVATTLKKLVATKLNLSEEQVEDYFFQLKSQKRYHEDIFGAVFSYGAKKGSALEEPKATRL
In words: Evaluation as substrate of Inducible nitric oxide synthase by hemoglobin assay using NOHA as control. The assay is classed as functional. The gist of the method:
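Initial NO-synthesis rate at 37 °C by spectrophotometric oxyhemoglobin assay. The cuvette held 0.5–1 unit enzyme in 50 mM HEPES pH 7.4 with 15 μM oxyhemoglobin, SOD, catalase, 200 μM NADPH, 4 μM FAD/FMN, 5 μM BH₄, 2–5 mM DTT, 0.5 mM substrate and 1 mM magnesium acetate. Methemoglobin formation was followed at 401 nm (ε 38 mM⁻¹ cm⁻¹). Rates are given as % of NOHA, mean ± SD, n≥3.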

The target in assay [3] is Nitric oxide synthase 1 (Rattus norvegicus) (UniProt P29476). Kind of assay: Evaluation as substrate of Neuronal nitric oxide synthase by hemoglobin assay using NOHA as control. The gist of the method: as §1
Chain of Nitric oxide synthase 1 (Rattus norvegicus) (P29476 whole entry): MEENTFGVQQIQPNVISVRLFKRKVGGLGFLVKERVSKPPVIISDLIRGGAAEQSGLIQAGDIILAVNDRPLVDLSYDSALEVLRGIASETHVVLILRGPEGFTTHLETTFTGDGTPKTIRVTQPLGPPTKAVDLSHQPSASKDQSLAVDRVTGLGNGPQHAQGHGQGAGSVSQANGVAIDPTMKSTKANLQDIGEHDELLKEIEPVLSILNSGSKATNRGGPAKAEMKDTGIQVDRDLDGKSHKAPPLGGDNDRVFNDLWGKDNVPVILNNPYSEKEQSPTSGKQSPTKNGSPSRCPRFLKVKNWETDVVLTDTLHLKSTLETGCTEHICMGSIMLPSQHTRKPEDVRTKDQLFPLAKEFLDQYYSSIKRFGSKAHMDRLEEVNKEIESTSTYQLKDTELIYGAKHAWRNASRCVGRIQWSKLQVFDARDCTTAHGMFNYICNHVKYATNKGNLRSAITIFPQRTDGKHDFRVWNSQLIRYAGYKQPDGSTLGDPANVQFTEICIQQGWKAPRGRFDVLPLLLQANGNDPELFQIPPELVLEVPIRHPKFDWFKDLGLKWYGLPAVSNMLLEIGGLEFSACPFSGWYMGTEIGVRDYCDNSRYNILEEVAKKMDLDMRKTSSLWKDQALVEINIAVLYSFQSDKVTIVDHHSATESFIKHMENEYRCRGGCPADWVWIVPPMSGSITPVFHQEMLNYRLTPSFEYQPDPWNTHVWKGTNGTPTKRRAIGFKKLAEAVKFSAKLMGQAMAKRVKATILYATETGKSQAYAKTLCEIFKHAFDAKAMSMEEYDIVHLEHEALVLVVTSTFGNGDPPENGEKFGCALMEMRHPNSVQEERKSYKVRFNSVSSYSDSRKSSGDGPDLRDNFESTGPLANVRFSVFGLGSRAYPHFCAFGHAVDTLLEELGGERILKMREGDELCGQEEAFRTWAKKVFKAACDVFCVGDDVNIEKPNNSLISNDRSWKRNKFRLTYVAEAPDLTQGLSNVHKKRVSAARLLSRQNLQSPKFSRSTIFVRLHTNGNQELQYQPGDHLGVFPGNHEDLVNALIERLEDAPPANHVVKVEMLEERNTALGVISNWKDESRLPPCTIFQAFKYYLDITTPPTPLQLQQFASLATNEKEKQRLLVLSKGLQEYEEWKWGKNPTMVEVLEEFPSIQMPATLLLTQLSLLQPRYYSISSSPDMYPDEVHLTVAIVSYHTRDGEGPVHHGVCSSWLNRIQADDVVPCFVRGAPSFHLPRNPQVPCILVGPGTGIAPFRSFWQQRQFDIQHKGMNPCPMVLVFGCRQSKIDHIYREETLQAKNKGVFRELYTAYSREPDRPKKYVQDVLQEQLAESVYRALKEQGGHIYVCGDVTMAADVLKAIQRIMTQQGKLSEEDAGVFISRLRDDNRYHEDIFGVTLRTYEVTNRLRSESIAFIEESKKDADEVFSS

Regarding `C/C=C/C/N=C(/N)NO`, the NO formation is less than 0.5% in assay [1], less than 0.5% in assay [2] and 5% in assay [3].

Take `N=C(N)NCCC[C@H](N)C(=O)O`: the NO formation turned out to be 38% in assay [1], 50% in assay [2] and 72% in assay [3].

`N/C(=N\O)N1CCOCC1`: the NO formation in assay [1], in assay [2] and in assay [3] was less than 0.5% each time.

For the compound `N/C(=N\O)N1CCCC1`, the NO formation in assay [1], in assay [2] and in assay [3] was less than 0.5% throughout.

`CCCC/N=C(/N)NOC`: the NO formation in assay [1], in assay [2] and in assay [3] was less than 0.5% each time.

Take `CC1CC1CN=C(N)N` (stereo not drawn): the NO formation in assay [1], in assay [2] and in assay [3] was less than 0.5% in each case.

With `N=C(N)NCC1CC1`, the NO formation in assay [1], in assay [2] and in assay [3] was less than 0.5% throughout.

On to `C/C=C/CN=C(N)N`, for which the NO formation in assay [1], in assay [2] and in assay [3] was less than 0.5% in each case.

Turning to `CCCCN/C(N)=N/O`, the NO formation was 20% in assay [1], 42% in assay [2] and 64% in assay [3].

With `N/C(=N/C1CC1)NO`, the NO formation in assay [1] was 26%; in assay [2], less than 0.5%; in assay [3], 70%.

`N/C(=N/CC1CC1)NO`: the NO formation in assay [1], in assay [2] and in assay [3] was less than 0.5% in each case.

Take `CC(C)NC(=N)NO`: the values for the NO formation in assay [1], in assay [2] and in assay [3] were 38%, 15% and 70%, respectively.

On to `CCCC/N=C(/N)NOCc1ccccc1`, for which the NO formation in assay [1], in assay [2] and in assay [3] was less than 0.5% in each case.

Turning to `C#CCC/N=C(/N)NO`, the NO formation in assay [1] was less than 0.5%; in assay [2] it was 28%; in assay [3], 37%.

With `CCCCN(C)C(=N)NO`, the NO formation in assay [1], in assay [2] and in assay [3] was less than 0.5% throughout.

Turning to `CCCCN=C(N)N`, the values for the NO formation in assay [1], in assay [2] and in assay [3] were less than 0.5%, 6% and less than 0.5%, respectively.
